# According to ChEMBL document CHEMBL1671666, “Anti-human immunodeficiency virus activity, cross-resistance, cytotoxicity, and intracellular pharmacology of the 3'-azido-2',3'-dideoxypurine nucleosides” (Antimicrob Agents Chemother, 2009):
# How the values were obtained:
# [1] = target: Human immunodeficiency virus type 1 reverse transcriptase (Human immunodeficiency virus 1) (UniProt Q72547); assay: Ratio of Kpol to Kd for HIV1 reverse transcriptase
# Summary of the method: (§1)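 Pre-steady-state rapid quench with purified WT HIV-1 RT. Quenched with 0.5 M EDTA between 10 ms and 30 min. Products resolved on 7 M urea-16% polyacrylamide gels. Gives kpol and Kd; selectivity = (kpol/Kd)dNTP/(kpol/Kd)NRTI-TP. At least three independent experiments, mean ± SD.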
# [2] = target: Human immunodeficiency virus type 1 reverse transcriptase (Human immunodeficiency virus 1, UniProt Q72547); assay: Binding affinity to HIV1 reverse transcriptase; summary of the method: as §1
# [3] = target: Human immunodeficiency virus type 1 reverse transcriptase (Human immunodeficiency virus 1) (UniProt Q72547); assay: Selectivity, ratio of Kpol to Kd for dCTP to Kpol to Kd for compound at HIV1 reverse transcriptase; summary of the method: as §1
# [4] = target: Human immunodeficiency virus type 1 reverse transcriptase (Human immunodeficiency virus 1) (UniProt Q72547); assay: Activity at HIV1 reverse transcriptase measured after 30 mins; summary of the method: as §1
# [5] = test system: Human immunodeficiency virus 1; assay: Ratio of IC50 for HIV1 harboring reverse transcriptase L74V mutant infected in human HeLa P4/R5 cells to wild type HIV1 infected in human HeLa P4/R5 cells; assay type: functional
# Summary of the method: (§2)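 Single-replication-cycle assay in P4/R5 cells: HeLa stably carrying a Tat-activated β-galactosidase gene under an HIV LTR promoter, grown in phenol red-free DMEM with 10% FBS and 0.5 μg/ml puromycin. Virus stocks were titred in P4/R5 cells by threefold endpoint dilution (Reed–Muench).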
# [6] = test system: Human immunodeficiency virus 1; assay: Antiviral activity against HIV1 infected in human PBMC assessed as inhibition of viral replication; assay type: functional, organism-based
# Summary of the method: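 PBMC from healthy seronegative donors, isolated on a Ficoll-Hypaque gradient and stimulated with PHA for 2-3 days before infection. At least three independent experiments.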
# [7] = test system: Human immunodeficiency virus 1; assay: Antiviral activity against HIV1 harboring reverse transcriptase M184V mutant infected in human HeLa P4/R5 cells assessed as inhibition of viral replication; assay type: functional, organism-based; conditions: Human immunodeficiency virus 1, HeLa; summary of the method: as §2
# [8] = test system: Human immunodeficiency virus 1; assay: Ratio of IC50 for HIV1 harboring reverse transcriptase M184V mutant infected in human HeLa P4/R5 cells to wild type HIV1 infected in human HeLa P4/R5 cells; assay type: functional; summary of the method: as §2
# [9] = test system: Human immunodeficiency virus 1; assay: Antiviral activity against HIV1 infected in human MT2 cells assessed as inhibition of viral replication; assay type: functional, organism-based; conditions: Human immunodeficiency virus 1, MT2
# [10] = test system: Human immunodeficiency virus 1; assay: Ratio of IC50 for HIV1 harboring reverse transcriptase K65R mutant infected in human HeLa P4/R5 cells to wild type HIV1 infected in human HeLa P4/R5 cells; assay type: functional; summary of the method: as §2
# [11] = test system: Human immunodeficiency virus 1; assay: Antiviral activity against HIV1 harboring reverse transcriptase L74V mutant infected in human HeLa P4/R5 cells assessed as inhibition of viral replication; assay type: functional, organism-based; conditions: Human immunodeficiency virus 1, HeLa; summary of the method: as §2
# [12] = test system: Human immunodeficiency virus 1; assay: Antiviral activity against HIV1 infected in human HeLa P4/R5 cells assessed as inhibition of viral replication; assay type: functional, organism-based; conditions: Human immunodeficiency virus 1, HeLa
# Summary of the method: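 Single-cycle assay in P4/R5 HeLa cells carrying an HIV LTR-driven, Tat-activated β-galactosidase gene. Cells kept in phenol red-free DMEM with 10% FBS and 0.5 μg/ml puromycin. Virus stock titred on these cells by threefold endpoint dilution (Reed-Muench). At least three independent experiments.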
# [13] = test system: Human immunodeficiency virus 1; assay: Antiviral activity against HIV1 harboring reverse transcriptase K65R mutant infected in human HeLa P4/R5 cells assessed as inhibition of viral replication; assay type: functional, organism-based; conditions: Human immunodeficiency virus 1, HeLa; summary of the method: as §2
# HepG2 [14] = assay: Mitochondrial toxicity in human HepG2 cells assessed as percent mitochondrial DNA production at 100 uM after 14 days by real-time PCR relative to control; assay type: cell-based; conditions: hepg2, 336 h
# Summary of the method: (§3)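 Low-passage HepG2 cells seeded at 5,000 cells/well on collagen-coated plates and cultured 14 days with 10 or 100 μM NRTI. mtDNA and β-actin DNA quantified by real-time PCR in duplicate; mtDNA normalized to β-actin and expressed relative to untreated cells. At least two independent experiments; ranges given.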
# beta-actin DNA [15] = assay: Mitochondrial toxicity in human HepG2 cells assessed as percent inhibition of beta-actin DNA at 10 uM after 14 days by real-time PCR; assay type: cell-based; summary of the method: as §3
# HepG2 [16] = assay: Mitochondrial toxicity in human HepG2 cells assessed as percent mitochondrial DNA production at 10 uM after 14 days by real-time PCR relative to control; assay type: cell-based; conditions: hepg2, 336 h; summary of the method: as §3
# HepG2 [17] = assay: Mitochondrial toxicity in human HepG2 cells assessed as percent lactic acid production at 10 uM after 14 days by real-time PCR relative to beta-actin DNA; assay type: cell-based; conditions: hepg2, 336 h
# Summary of the method: (§4)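 HepG2 cells cultured 14 days with 10 or 100 μM NRTI. Lactic acid quantified with a D-/L-lactic acid enzymatic test kit and expressed relative to β-actin DNA and to untreated control.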
# HepG2 [18] = assay: Mitochondrial toxicity in human HepG2 cells assessed as percent lactic acid production at 100 uM after 14 days by real-time PCR relative to beta-actin DNA; assay type: cell-based; conditions: hepg2, 336 h; summary of the method: as §4
# beta-actin DNA [19] = assay: Mitochondrial toxicity in human HepG2 cells assessed as percent inhibition of beta-actin DNA at 100 uM after 14 days by real-time PCR; assay type: cell-based; summary of the method: as §3
# mitochondrial DNA [20] = assay: Mitochondrial toxicity in human HepG2 cells assessed as percent inhibition of mitochondrial DNA at 10 uM after 14 days by real-time PCR; assay type: cell-based; summary of the method: as §3
# mitochondrial DNA [21] = assay: Mitochondrial toxicity in human HepG2 cells assessed as percent inhibition of mitochondrial DNA at 100 uM after 14 days by real-time PCR; assay type: cell-based; summary of the method: as §3
# [22] = target: Human immunodeficiency virus type 1 reverse transcriptase (Human immunodeficiency virus 1) (UniProt Q72547); assay: Selectivity, ratio of Kpol to Kd for TTP to Kpol to Kd for compound at HIV1 reverse transcriptase; summary of the method: as §1
# [23] = Cytotoxicity against human MT2 cells after 2 to 4 days by MTT assay; assay type: cell-based
# Summary of the method: (§5)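 Log-phase cells seeded at 5 × 10³ to 5 × 10⁴ cells/well with 10-fold serial compound dilutions. Incubated 2-4 days; viability read by MTT staining. CC50 from concentration-response curves by the median effect method. Mean of at least three independent experiments.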
# [24] = Cytotoxicity against human HeLa P4/R5 cells
# [25] = test system: Human immunodeficiency virus 1; assay: Antiviral activity against HIV1 harboring reverse transcriptase Q151M mutant infected in human HeLa P4/R5 cells assessed as inhibition of viral replication; assay type: functional, organism-based; conditions: Human immunodeficiency virus 1, HeLa; summary of the method: as §2
# [26] = test system: Human immunodeficiency virus 1; assay: Antiviral activity against HIV1 harboring reverse transcriptase D67N/K70R/T215F/K219Q mutant infected in human HeLa P4/R5 cells assessed as inhibition of viral replication; assay type: functional, organism-based; conditions: Human immunodeficiency virus 1, HeLa; summary of the method: as §2
# [27] = Cytotoxicity against human CEM cells after 2 to 4 days by MTT assay; assay type: cell-based; conditions: CEM cells (CCRF-CEM); summary of the method: as §5
# [28] = test system: Human immunodeficiency virus 1; assay: Antiviral activity against HIV1 harboring reverse transcriptase diserine insert between residues 69 and 70 infected in human HeLa P4/R5 cells assessed as inhibition of viral replication; assay type: functional, organism-based; conditions: Human immunodeficiency virus 1, HeLa; summary of the method: as §2
# [29] = test system: Human immunodeficiency virus 1; assay: Antiviral activity against HIV1 harboring reverse transcriptase M41L/L210W/T215Y mutant infected in human HeLa P4/R5 cells assessed as inhibition of viral replication; assay type: functional, organism-based; conditions: Human immunodeficiency virus 1, HeLa; summary of the method: as §2
# [30] = test system: Human immunodeficiency virus 1; assay: Antiviral activity against HIV1 harboring reverse transcriptase M41L/D67N/K70R/T215F/K219Q mutant infected in human HeLa P4/R5 cells assessed as inhibition of viral replication; assay type: functional, organism-based; conditions: Human immunodeficiency virus 1, HeLa; summary of the method: as §2
# [31] = Cytotoxicity against human PBMC after 2 to 4 days by MTT assay; assay type: cell-based; summary of the method: as §5
# [32] = test system: Human immunodeficiency virus 1; assay: Antiviral activity against HIV1 harboring reverse transcriptase M41L/D67N/K70R/L210W/T215Y/K219Q mutant infected in human HeLa P4/R5 cells assessed as inhibition of viral replication; assay type: functional, organism-based; conditions: Human immunodeficiency virus 1, HeLa; summary of the method: as §2
# [33] = Cytotoxicity against african green monkey Vero cells after 2 to 4 days by MTT assay; assay type: cell-based; conditions: chlorocebus sabaeus; summary of the method: as §5
SMILES,Ratio [1] [µM⁻¹ s⁻¹],Kd [2] [nM],Activity [4] [s⁻¹],IC50 [6] [nM],IC50 [9] [nM],IC50 [12] [nM],IC50 [13] [nM],other results
Nc1nc2c(ncn2[C@H]2C[C@H](O)[C@@H](COP(=O)(O)OP(=O)(O)OP(=O)(O)O)O2)c(=O)[nH]1 [DEOXYGUANOSINE TRIPHOSPHATE],1.8,4200,7.5,–,–,–,–,–
O=c1[nH]cnc2c1ncn2[C@H]1CC[C@@H](CO)O1 [DIDANOSINE],–,–,–,100,490,2300,6300,Ratio IC50 [5]: 3.6; IC50 [7]: 4600 nM; Ratio IC50 [8]: 2; Ratio IC50 [10]: 2.7; IC50 [11]: 8300 nM
Nc1nc(=O)n([C@@H]2CS[C@H](CO)O2)cc1F [EMTRICITABINE],–,–,–,1,44,170,–,–
Nc1ccn([C@@H]2CS[C@H](CO)O2)c(=O)n1 [LAMIVUDINE],–,–,–,30,600,780,60500,"Activity (HepG2 [14]): 0.6%; inhibition at 336 h, 10 µM (beta-actin DNA [15]): < 1%; Activity (HepG2 [16]): 119%; IC50 [7]: > 60000 nM; Ratio IC50 [8]: >75; Activity (HepG2 [17]): 105%; Activity (HepG2 [18]): 416%; Ratio IC50 [10]: 77; inhibition at 336 h, 100 µM (beta-actin DNA [19]): 94.3%; inhibition at 336 h, 10 µM (mitochondrial DNA [20]): < 1%; inhibition at 336 h, 100 µM (mitochondrial DNA [21]): 100%"
Cc1cn([C@H]2C=C[C@@H](CO)O2)c(=O)[nH]c1=O [STAVUDINE],–,–,–,100,1900,5700,–,–
CC(C)OC(=O)OCOP(=O)(CO[C@H](C)Cn1cnc2c(N)ncnc21)OCOC(=O)OC(C)C.O=C(O)/C=C/C(=O)O [TENOFOVIR DISOPROXIL FUMARATE],–,–,–,14,540,4700,11400,Ratio IC50 [10]: 2.5
Nc1ccn([C@H]2CC[C@@H](CO)O2)c(=O)n1 [ZALCITABINE],–,–,–,200,130,1400,–,"inhibition at 336 h, 10 µM (beta-actin DNA [15]): 61.4%; Activity (HepG2 [16]): 0.3%; Activity (HepG2 [17]): 170%; inhibition at 336 h, 10 µM (mitochondrial DNA [20]): 99.9%"
Cc1cn([C@H]2C[C@H](N=[N+]=[N-])[C@@H](CO)O2)c(=O)[nH]c1=O [ZIDOVUDINE],–,–,–,–,31,190,210,CC50 [23]: 150000 nM; CC50 [24]: > 270000 nM; IC50 [25]: 214000 nM; IC50 [26]: 11900 nM; CC50 [27]: 86200 nM; IC50 [28]: 205000 nM; IC50 [7]: 180 nM; IC50 [29]: 10400 nM; IC50 [11]: 210 nM; IC50 [30]: 96700 nM; CC50 [31]: > 100000 nM; IC50 [32]: 58600 nM; CC50 [33]: > 100000 nM

# Further lines, with some results ahead:
Ratio [1] [µM⁻¹ s⁻¹],Kd [2] [nM],Activity [4] [s⁻¹],SMILES,IC50 [6] [nM],IC50 [9] [nM],IC50 [12] [nM],IC50 [13] [nM],other results
0.2,2700,0.4,Nc1ccn([C@H]2CC[C@@H](COP(=O)(O)OP(=O)(O)OP(=O)(O)O)O2)c(=O)n1 [DDCTP],–,–,–,–,Selectivity ratio [3]: 6.7
4.2,2200,9.2,Cc1cn([C@H]2C[C@H](O)[C@@H](COP(=O)(O)OP(=O)(O)OP(=O)(O)O)O2)c(=O)[nH]c1=O [DEOXYTHYMIDINE_TRIPHOSPHATE],–,–,–,–,–
1.6,2700,4.3,Cc1cn([C@H]2C=C[C@@H](COP(=O)(O)OP(=O)(O)OP(=O)(O)O)O2)c(=O)[nH]c1=O [STAVUDINE TRIPHOSPHATE],–,–,–,–,Selectivity ratio [22]: 2.6
